Assay [1] relates to Mus musculus. The experiment in a line: Analgesic activity in Albino mouse at 50 mg/kg, po assessed as thermal stimuli reaction time change after 30 mins by hot plate method relative to basal level. The format is functional. An outline of the steps:
(§1)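 Hot-plate at 52 °C ± 0.1 °C with a 60 s cut-off, six mice per group. Dosing was oral, 50 mg/kg in 2% Tween 80. Latency to paw licking or jumping was recorded before dosing and at 0.5, 1 and 2 h. Results are given as % change from the pre-drug value, with one-way ANOVA and Duncan's test (P < 0.05).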
(In hot-plate and tail-flick tests a longer latency is read as antinociception.)

The subject of assay [2] is Mus musculus. As to the kind of experiment: Analgesic activity in Albino mouse at 50 mg/kg, po assessed as thermal stimuli reaction time change after 30 mins by hot plate method relative to indomethacin. The format is functional.
The subject of assay [3] is Mus musculus. The experiment in a line: Analgesic activity in Albino mouse at 50 mg/kg, po assessed as thermal stimuli reaction time change after 1 hr by hot plate method relative to basal level. The format is functional. An outline of the steps:
as §1

For assay [4], the system named is Mus musculus. As to the kind of experiment: Analgesic activity in Albino mouse at 50 mg/kg, po assessed as thermal stimuli reaction time change after 1 hr by hot plate method relative to indomethacin. The format is functional.
Assay [5] relates to Mus musculus. As to the kind of experiment: Analgesic activity in Albino mouse at 50 mg/kg, po assessed as thermal stimuli reaction time change after 2 hrs by hot plate method relative to basal level. The format is functional. An outline of the steps:
as §1

The test system of assay [6] is Mus musculus. The experiment in a line: Analgesic activity in Albino mouse at 50 mg/kg, po assessed as thermal stimuli reaction time change after 2 hrs mins by hot plate method relative to indomethacin. The format is functional.
Assay [7] concerns Mus musculus. The experiment in a line: Analgesic activity against visceral pain in Albino mouse assessed as acetic acid-induced writhing at 50 mg/kg, po after 30 mins. The format is functional. In a few lines:
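Mice (20–25 g, acclimatized 1 week, 12 h light/dark, 21–23 °C) given compound orally at 50 mg/kg as a suspension in 2% Tween 80. Negative controls got water in Tween 80. Visceral pain measured as acetic acid-induced writhing; indomethacin 50 mg/kg was the reference.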
On the technique in general: An intraperitoneal irritant provokes the stretching counted in writhing tests.

Assay [8] has as its system Mus musculus. The experiment in a line: Analgesic activity against visceral pain in Albino mouse assessed as acetic acid-induced writhing at 50 mg/kg, po after 30 mins relative to indomethacin. The format is functional.
For assay [9], the system named is Rattus norvegicus. As to the kind of experiment: Antiinflammatory activity in Albino rat assessed as inhibition of carrageenan-induced edema at 50 mg/kg, po after 1 hr. (In general: The carrageenan paw model is a standard test of acute inflammation.)
Assay [10] relates to Rattus norvegicus. The experiment in a line: Antiinflammatory activity in Albino rat assessed as inhibition of carrageenan-induced edema at 50 mg/kg, po after 2 hrs.
For assay [11], the system named is Rattus norvegicus. As to the kind of experiment: Antiinflammatory activity in Albino rat assessed as inhibition of carrageenan-induced edema at 50 mg/kg, po after 3 hrs.
Assay [12] has as its system Rattus norvegicus. The experiment in a line: Antiinflammatory activity in Albino rat assessed as inhibition of carrageenan-induced edema at 50 mg/kg, po after 4 hrs.
Assay [13] concerns Rattus norvegicus. As to the kind of experiment: Antiinflammatory activity in Albino rat assessed as inhibition of carrageenan-induced edema at 50 mg/kg, po after 5 hrs.
Assay [14] concerns Rattus norvegicus. As to the kind of experiment: Antiinflammatory activity in Albino rat assessed as inhibition of carrageenan-induced edema at 50 mg/kg, po after 6 hrs.

Molecules are shown by their SMILES.

Regarding `O=S(=O)(c1ccccc1)c1cnc2cc(-c3ccc(Cl)cc3)nn2c1-c1ccc(Br)cc1`, the Activity came out at 33% in the assay with Mus musculus [1]; 0.77 in the assay with Mus musculus [2]; 72.2% in the assay on Mus musculus [3]; 0.93 in the assay on Mus musculus [4]; 51.8% in the assay with Mus musculus [5]; 0.63 in the assay on Mus musculus [6]. In addition, the Activity with Mus musculus [7] is listed as 66.7%; in the assay with Mus musculus [8], 0.77. The inhibition in vivo at 50 mg/kg in the assay with Rattus norvegicus [9] was 24.2%; in the assay on Rattus norvegicus [10], 24.7%; with Rattus norvegicus [11] it was 24.8%; in the assay on Rattus norvegicus [12] it was 18.6%; in the assay on Rattus norvegicus [13], 13.8%; in the assay with Rattus norvegicus [14] it was 13.2%.
Regarding `Cc1ccc(-c2c(S(=O)(=O)c3ccccc3)cnc3ncnn23)cc1`, the Activity came to 7.1% in the assay with Mus musculus [1]; 0.16 in the assay with Mus musculus [2]; 5.3% with Mus musculus [3]; 0.06 with Mus musculus [4]; 0% with Mus musculus [5]; 0 in the assay with Mus musculus [6]. In the assay on Mus musculus [8], the Activity is reported as 0. Moreover, the inhibition in vivo at 50 mg/kg in the assay on Rattus norvegicus [9] is 7.5%; with Rattus norvegicus [10], 5.2%; in the assay on Rattus norvegicus [11], 4.4%; in the assay with Rattus norvegicus [12], 3.3%; with Rattus norvegicus [13], 2.4%; in the assay on Rattus norvegicus [14], 1.9%.
On to `Cc1cc2ncc(S(=O)(=O)c3ccccc3)c(-c3ccc(Br)cc3)n2n1`, for which the Activity in the assay with Mus musculus [1] stood at 27%; with Mus musculus [2], 0.63; in the assay on Mus musculus [3], 44.1%; in the assay with Mus musculus [4] it was 0.57; with Mus musculus [5] it was 39.7%; in the assay with Mus musculus [6] it was 0.49. Further, the Activity in the assay on Mus musculus [7] was 56.4%; in the assay on Mus musculus [8], 0.65. Besides, the inhibition in vivo at 50 mg/kg with Rattus norvegicus [9] turned out to be 7.4%; with Rattus norvegicus [10] it was 5.2%; in the assay with Rattus norvegicus [11], 4.4%; with Rattus norvegicus [12] it was 0%; in the assay with Rattus norvegicus [13], 0%; with Rattus norvegicus [14], 0%.
`O=S(=O)(c1ccccc1)c1cnc2ncnn2c1-c1ccc(Br)cc1`: the Activity with Mus musculus [1] is 5.4%; in the assay on Mus musculus [2] it was 0.12; in the assay with Mus musculus [3] it was 6.8%; in the assay on Mus musculus [4], 0.08; in the assay with Mus musculus [5], 5.4%; in the assay on Mus musculus [6] it was 0.06. In addition, the Activity in the assay on Mus musculus [7] is recorded as 10.8%; in the assay on Mus musculus [8] it was 0.12. In addition, the inhibition in vivo at 50 mg/kg with Rattus norvegicus [9] amounted to 2.2%; in the assay on Rattus norvegicus [10] it was 4.2%; in the assay on Rattus norvegicus [11], 1.6%; in the assay with Rattus norvegicus [12], 1.3%; with Rattus norvegicus [13], 0.8%; with Rattus norvegicus [14], 0.9%.
For the molecule `Cc1ccc(-c2cc3ncc(S(=O)(=O)c4ccccc4)c(-c4ccc(C)cc4)n3n2)cc1`, the Activity with Mus musculus [1] is listed as 25%; in the assay on Mus musculus [2], 0.58; in the assay with Mus musculus [3], 67.1%; in the assay on Mus musculus [4], 0.87; in the assay on Mus musculus [5] it was 57.5%; in the assay on Mus musculus [6] it was 0.71. Further, the Activity with Mus musculus [7] amounted to 74.4%; in the assay on Mus musculus [8], 0.86. For the same molecule, the inhibition in vivo at 50 mg/kg is 54.6% in the assay on Rattus norvegicus [9]; 42.6% in the assay with Rattus norvegicus [10]; 31.2% in the assay on Rattus norvegicus [11]; 20% with Rattus norvegicus [12]; 17% in the assay with Rattus norvegicus [13]; 11.6% in the assay with Rattus norvegicus [14].
Regarding `Cc1ccc(-c2c(S(=O)(=O)c3ccccc3)cnc3cc(C)nn23)cc1`, the Activity in the assay on Mus musculus [1] turned out to be 16%; with Mus musculus [2] it was 0.37; in the assay with Mus musculus [3] it was 16%; with Mus musculus [4], 0.21; in the assay with Mus musculus [5], 5.3%; in the assay with Mus musculus [6] it was 0.07. The Activity in the assay with Mus musculus [7] is listed as 30%; in the assay with Mus musculus [8], 0.35. Moreover, the inhibition in vivo at 50 mg/kg amounted to 25.8% in the assay with Rattus norvegicus [9]; 25.2% with Rattus norvegicus [10]; 23.2% in the assay on Rattus norvegicus [11]; 14% in the assay with Rattus norvegicus [12]; 8.1% in the assay with Rattus norvegicus [13]; 8.7% in the assay with Rattus norvegicus [14].
For the molecule `Cc1ccc(-c2c(S(=O)(=O)c3ccccc3)cnc3cc(-c4ccc(Br)cc4)nn23)cc1`, the Activity with Mus musculus [1] was 29%; in the assay on Mus musculus [2] it was 0.67; in the assay on Mus musculus [3], 56.4%; in the assay on Mus musculus [4] it was 0.73; with Mus musculus [5], 56.4%; with Mus musculus [6], 0.7. In addition, the values for the Activity in the assay on Mus musculus [7] and in the assay on Mus musculus [8] were 65.2% and 0.76, respectively. The inhibition in vivo at 50 mg/kg in the assay with Rattus norvegicus [9] was 74.1%; in the assay on Rattus norvegicus [10], 72.6%; in the assay with Rattus norvegicus [11], 69.2%; in the assay with Rattus norvegicus [12], 26.6%; in the assay on Rattus norvegicus [13] it was 31.7%; with Rattus norvegicus [14] it was 54.3%.
`Cc1ccc(-c2c(S(=O)(=O)c3ccccc3)cnc3c(Br)c(-c4ccccc4)nn23)cc1`: the Activity in the assay on Mus musculus [1] was 43.8%; in the assay with Mus musculus [2], 1.02; in the assay with Mus musculus [3], 78%; in the assay with Mus musculus [4], 1.02; in the assay on Mus musculus [5], 68.4%; in the assay with Mus musculus [6] it was 0.84. For the same molecule, the Activity in the assay with Mus musculus [7] worked out at 85.6%; in the assay with Mus musculus [8], 0.99. Further, the inhibition in vivo at 50 mg/kg in the assay on Rattus norvegicus [9] stood at 65.5%; with Rattus norvegicus [10] it was 61%; in the assay on Rattus norvegicus [11], 54.8%; with Rattus norvegicus [12] it was 12.5%; in the assay with Rattus norvegicus [13], 0%; in the assay with Rattus norvegicus [14] it was 6.6%.
In the case of `Cc1ccc(-c2c(S(=O)(=O)c3ccccc3)cnc3nc4ccccc4n23)cc1`, the Activity with Mus musculus [1] amounted to 9.2%; in the assay on Mus musculus [2], 0.21; in the assay with Mus musculus [3], 23%; in the assay with Mus musculus [4], 0.3; with Mus musculus [5], 21.5%; with Mus musculus [6] it was 0.26. The results for the Activity in the assay with Mus musculus [7] and in the assay on Mus musculus [8] were 9.1% and 0.1, respectively. Besides, the inhibition in vivo at 50 mg/kg came to 7.3% with Rattus norvegicus [9]; 5% in the assay with Rattus norvegicus [10]; 4.2% in the assay on Rattus norvegicus [11]; 0% with Rattus norvegicus [12]; 0% in the assay with Rattus norvegicus [13]; 0% with Rattus norvegicus [14].
`Cc1ccc(-c2c(S(=O)(=O)c3ccccc3)cnc3cc(-c4ccccc4)nn23)cc1`: the Activity in the assay on Mus musculus [1] is 15.2%; in the assay on Mus musculus [2], 0.35; in the assay with Mus musculus [3] it was 18.6%; in the assay on Mus musculus [4], 0.24; with Mus musculus [5], 15.2%; in the assay with Mus musculus [6], 0.19. For the same molecule, the Activity is 28% in the assay on Mus musculus [7] and 0.32 in the assay on Mus musculus [8]. Further, the inhibition in vivo at 50 mg/kg was found to be 42.5% with Rattus norvegicus [9]; 41% in the assay with Rattus norvegicus [10]; 36.4% with Rattus norvegicus [11]; 22.6% in the assay on Rattus norvegicus [12]; 28.2% with Rattus norvegicus [13]; 15.5% in the assay with Rattus norvegicus [14].
On to `COc1ccc2c(c1)c(CC(=O)O)c(C)n2C(=O)c1ccc(Cl)cc1` [INDOMETHACIN], for which the Activity in the assay on Mus musculus [1] was 43%; in the assay on Mus musculus [3], 77.2%; in the assay on Mus musculus [5] it was 81%; in the assay on Mus musculus [7], 85.8%. The inhibition in vivo at 50 mg/kg in the assay with Rattus norvegicus [9] is 77%; in the assay with Rattus norvegicus [10], 56%; with Rattus norvegicus [11], 44%; in the assay with Rattus norvegicus [12], 28.7%; in the assay with Rattus norvegicus [13], 28.4%; in the assay with Rattus norvegicus [14], 50%.

By inhibition in vivo is commonly meant the drop in the measured response relative to a control, in per cent.

Source of the values: ChEMBL document CHEMBL1150421, “Synthesis and analgesic/anti-inflammatory evaluation of fused heterocyclic ring systems incorporating phenylsulfonyl moiety” (2008).
